# Activity calls are given as the source filed them.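 The calls were made as follows, unless noted: active = a full or partial loss of lipid-probe fluorescence in the fish gall bladder, intestine or both, judged by eye; inactive = no fluorescence loss, or compound toxic to the fish.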
# How the values were obtained:
# [1] = inhibitors of TNFa-induced NFkB p65 translocation, primary screen, imaging, HUVEC, MLSMR starter and 10KST1 sets (AID 438;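 active = inhibition above 20% together with a positive visual image hit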;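 also: compound added about 3h40 before a 20 min TNFalpha stimulation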;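 as to inhibition: signal is the nuclear over cytoplasmic p65 intensity ratio per well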); details: HUVEC TNFa-induced p65 nuclear translocation; cell count: measured here: nuclei count (cytotoxicity indicator), at 2.08 µM; inhibition: at 2 µM, stronger effect = higher value, 0% TNFa-plus-vehicle, 100% no-TNFa wells
# [2] = endothelial E-selectin expression blockers – imaging, HUVEC, immunofluorescence, MLSMR starter and 10KST1 sets, primary screen (AID 487;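 active = visually confirmed hit in the image check and inhibition above 20%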;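 as to inhibition: signal is fraction of cell area covered by stained E-selectin grains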;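 as to nuclei count: 100% = median nuclei count of all wells on the same plate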); details: HUVEC TNFalpha-induced E-selectin immunofluorescence imaging, at 2 µM; inhibition: stronger effect = higher value; nuclei count: measured here: cell number, toxicity
# [3] = Primary imaging screen for DUSP6 inhibitors that restore phospho-Erk in transfected HeLa cells, chemical complementation (AID 609;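 active = compounds giving at least 50% inhibition in the cell-based MKP-3 phosphatase rescue imaging test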;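 as to inhibition: phospho-Erk level distribution per well compared with pooled transfected vehicle control wells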); details: HeLa MKP-3 transfected, phospho-Erk imaging KS statistic, at 10 µM, cells stimulated with TPA for 15 min
# [4] = biological target: Dual specificity protein phosphatase 6 (Homo sapiens) (UniProt Q16828); experiment: as above; details: HeLa MKP-3 transfected, phospho-Erk imaging KS statistic; at 10 µM; stronger effect = higher value; cells stimulated with TPA for 15 min
# [5] = biological target: Voltage-gated potassium channel subunit beta-2 (Rattus norvegicus) (UniProt P62483); experiment: inhibitors of rat Kvbeta2 reductase activity – biochemical, NADPH fluorescence, primary screen (AID 622;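 active = fluorescence slope higher than the sample average by over 3 SD, cut at about -0.22 in these data, passing the limit was not always enough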;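 also: slope of raw intensity against log time taken from 70 to 1610 s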); details: recombinant KvBeta, 4-cyanobenzaldehyde reduction, at 10 µM, stronger effect = higher value
# [6] = biological target: Voltage-gated potassium channel subunit beta-2 (Rattus norvegicus) (UniProt P62483); experiment: enhancers of rat Kvbeta2 NADPH turnover – biochemical, NADPH fluorescence, primary screen (AID 623;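 active = NADPH fluorescence slope more negative than the mean of all samples by about 3 SD, 99.7% confidence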;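 also: fluorescence intensity change per second fitted from 20 to 320 s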); details: Recombinant KvBeta, NADPH fluorescence decrease slope, 10 min; at 10 µM; stronger effect = lower value
# [7] = biological target: Muscarinic acetylcholine receptor M4 (Homo sapiens) (UniProt P08173); experiment: M4-linked GIRK flux change, two-sided – cell-based, HEK293 M4/GIRK, thallium flux, BTC-AM, M4 allosteric agonist project, primary screen (AID 625;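 active = fluorescence slope after compound addition differing from the mean of all tested samples at 99.7% confidence, mostly higher but some lower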;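 also: thallium influx through GIRK channels coupled to M4 in HEK293 cells with BTC-AM dye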); details: at 10 µM, actives lie on both sides
# How it was run: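 Material – HEK293 cells with M4 receptor and GIRK channels · Buffer or medium – pH 7.3 thallium assay buffer · Doses – one dose, 10 µM final · Timing – cells overnight at 37 °C, BTC-AM loading 1 h, reads 2 min total · Measured by – kinetic fluorescence with BTC-AM dye · Controls – carbachol and DMSO controls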
# [8] = inhibitors of larval lipid processing in zebrafish, primary screen, whole organism, PED6 fluorescence, gall bladder and intestine (AID 686); details: Zebrafish larvae PED6 lipid processing, fluorescence scoring; screened at 20 µM (by protocol);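 also: larvae 5 to 7 days old with five fish per well; signal comes from phospholipase A2 cleavage of quenched PED6 carried via bile; overnight exposure to compound and PED6 before scoring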
# How it was run: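 system = live zebrafish larvae aged 5-7 days, whole organism | probe or stimulus = ingested quenched lipid PED6 at 100 nM | doses = 20 µM single dose | timing = overnight exposure | detection = fluorescence microscopy with visual scoring of gall bladder and intestine | read-out = visual per-well fluorescence inhibition score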
# [9] = loss of swimming-algae plug formation – whole organism, Chlamydomonas reinhardtii, WT vs cilia-less mutant, absorbance, 96-well, primary screen (AID 463189;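 active = inhibition at or above 50% relative to wild type and mutant plate controls; inactive = inhibition below 50%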;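 also: 0% = wild type cc124 cells in DMSO and 100% = ciliumless bld1 mutant cells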); details: Chlamydomonas reinhardtii gravitaxis, OD600 absorbance, 2 days; at 10 µM; stronger effect = higher value
# [10] = measured here: cell density z-score
# [11] = measured here: nuclear c-Myc green intensity z-score
# [12] = measured here: nuclear pErk red intensity z-score, stronger effect = higher value
# Sequence of Voltage-gated potassium channel subunit beta-2 (Rattus norvegicus) (P62483 whole entry, looked up): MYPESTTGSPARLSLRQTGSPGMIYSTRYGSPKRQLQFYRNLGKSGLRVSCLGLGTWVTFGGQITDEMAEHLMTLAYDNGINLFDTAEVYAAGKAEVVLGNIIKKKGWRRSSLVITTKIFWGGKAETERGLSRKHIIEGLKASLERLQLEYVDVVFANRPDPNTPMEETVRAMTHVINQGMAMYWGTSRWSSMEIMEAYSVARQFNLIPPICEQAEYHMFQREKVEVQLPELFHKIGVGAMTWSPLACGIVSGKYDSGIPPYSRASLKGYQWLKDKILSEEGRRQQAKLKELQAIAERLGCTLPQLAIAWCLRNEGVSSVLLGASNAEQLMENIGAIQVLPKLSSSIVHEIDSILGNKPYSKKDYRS
# Sequence of Dual specificity protein phosphatase 6 (Homo sapiens) (Q16828 whole entry, looked up): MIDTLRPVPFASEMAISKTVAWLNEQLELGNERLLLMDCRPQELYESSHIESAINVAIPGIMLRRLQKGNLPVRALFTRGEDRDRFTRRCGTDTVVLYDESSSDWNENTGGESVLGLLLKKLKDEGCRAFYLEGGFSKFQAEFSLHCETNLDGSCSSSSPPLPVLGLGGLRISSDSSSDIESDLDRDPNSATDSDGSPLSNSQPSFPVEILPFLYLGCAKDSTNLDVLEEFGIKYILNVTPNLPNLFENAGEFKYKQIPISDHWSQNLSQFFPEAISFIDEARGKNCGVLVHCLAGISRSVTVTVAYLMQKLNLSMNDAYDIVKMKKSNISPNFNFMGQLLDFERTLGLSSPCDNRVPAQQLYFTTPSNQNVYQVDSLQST
# Sequence of Muscarinic acetylcholine receptor M4 (Homo sapiens) (P08173 whole entry, looked up): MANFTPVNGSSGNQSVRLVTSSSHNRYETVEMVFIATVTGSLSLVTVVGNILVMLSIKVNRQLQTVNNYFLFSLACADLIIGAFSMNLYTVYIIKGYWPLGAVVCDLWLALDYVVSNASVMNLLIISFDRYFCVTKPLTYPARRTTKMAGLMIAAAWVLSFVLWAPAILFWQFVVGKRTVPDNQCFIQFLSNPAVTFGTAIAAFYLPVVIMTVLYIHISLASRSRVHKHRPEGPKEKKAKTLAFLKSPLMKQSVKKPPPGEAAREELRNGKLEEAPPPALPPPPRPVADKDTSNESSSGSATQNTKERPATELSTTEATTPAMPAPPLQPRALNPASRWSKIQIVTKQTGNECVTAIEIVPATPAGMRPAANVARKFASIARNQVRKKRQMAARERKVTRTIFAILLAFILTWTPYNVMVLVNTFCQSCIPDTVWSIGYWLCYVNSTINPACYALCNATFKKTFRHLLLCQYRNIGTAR
Structure (SMILES),cell count [1],inhibition [1],inhibition [2],nuclei count [2],"z-score [3, 10]","z-score [3, 11]","z-score [3, 12]",inhibition [4],fluorescence slope [5],NADPH fluorescence slope [6],fluorescence slope [7],outcome [8],inhibition [9]
C[n+]1cccc(CNC(=O)/C=N/O)c1,621,-2.4% (inactive),-126% (inactive),158%,-2.05,3.02,0.751,6.04% (inactive),-0.47 (inactive),-3e-05 (inactive),0.00464 (inactive),inactive,-6.73% (inactive)
COC(=O)c1[nH]c(C)c(/C(O)=C2\C(=O)C(=O)N(CCN3CCOCC3)C2c2ccccc2OC)c1C (stereo unspecified),610,-6% (inactive),-13.3% (inactive),168%,-1.87,0.251,-0.629,-7.28% (inactive),-0.491 (inactive),-0.000142 (inactive),0.00635 (inactive),inactive,5.11% (inactive)
CC(O)CNc1nc2c(c(=O)n(C)c(=O)n2C)n1CCc1ccccc1 (stereo unspecified),710,-2.3% (inactive),-92.1% (inactive),180%,0.422,-1.99,1.04,5.95% (inactive),-0.464 (inactive),-0.000209 (active),0.00739 (inactive),inactive,23% (inactive)
Cc1nn2cnc3sc4c(c3c2nc1=O)CCCC4,535,-9.5% (inactive),-186% (inactive),145%,0.522,-0.702,-1.01,13.9% (inactive),-0.364 (inactive),-2.5e-05 (inactive),0.00519 (inactive),inactive,19.9% (inactive)
CC(C)=CCC(C)(C)CNC(=O)NC1CCCCC1,577,-4.2% (inactive),-143% (inactive),147%,-0.346,-0.203,-0.256,-0.584% (inactive),-0.459 (inactive),-0.000111 (inactive),0.00622 (inactive),inactive,19.5% (inactive)
Cc1ccc(C(=O)/C=C/Nc2ccccn2)cc1,361,-5.9% (inactive),-98.9% (inactive),104%,0.761,0.782,-1.14,15.4% (inactive),-0.455 (inactive),-3.3e-05 (inactive),0.00424 (inactive),inactive,35.5% (inactive)
CCN(CC)CCNc1ncnc2c1[nH]c1ccc(OC)cc12,595,-7.6% (inactive),-67.9% (inactive),150%,1.23,-0.0798,-1.12,3.42% (inactive),-0.236 (inactive),1.1e-06 (inactive),0.00672 (inactive),inactive,6% (inactive)
O=C(NCc1ccccn1)c1ccc(=O)oc1,758,8.2% (inactive),-1.5% (inactive),151%,0.015,0.178,-0.703,-3.95% (inactive),-0.48 (inactive),-4.4e-05 (inactive),0.00585 (inactive),inactive,17.3% (inactive)
Cc1cc(Nc2ccc3ccccc3c2)n2ncnc2n1,503,-0.6% (inactive),56.4% (inactive),146%,-0.633,0.516,-1.5,3.97% (inactive),-0.414 (inactive),-4.4e-05 (inactive),0.00533 (inactive),inactive,-3.1% (inactive)
O=C(COc1ccc(Cl)cc1)Nc1ccccc1CO,590,-0.5% (inactive),-9.8% (inactive),120%,1.01,0.534,-0.247,5.42% (inactive),-0.435 (inactive),-0.000143 (inactive),0.00526 (inactive),inactive,-8.26% (inactive)
Cc1cc(NC(CC(C)C)C(=O)O)nc(Cc2ccccc2)n1 (stereo unspecified),372,-2.8% (inactive),-117% (inactive),188%,-0.0865,-1.02,0.665,5.42% (inactive),-0.47 (inactive),-0.000155 (inactive),0.00469 (inactive),inactive,0.592% (inactive)
CCSc1nnc(NC(=O)C(C(F)(F)F)C(F)(F)F)s1,702,-5% (inactive),-40.7% (inactive),146%,-0.0594,-1.31,-1.04,-0.233% (inactive),-0.449 (inactive),-4.7e-05 (inactive),0.00555 (inactive),inactive,21.1% (inactive)
Cc1cc(=O)oc(C)c1C(=O)n1nc(C)c2c1C[C@@H]1[C@H]2C1(C)C,553,-3.8% (inactive),-44.9% (inactive),176%,0.489,0.72,-1.17,15.9% (inactive),-0.403 (inactive),-3.7e-05 (inactive),0.00461 (inactive),inactive,-9.72% (inactive)
Cc1nn(CC(N)=O)c(=O)c2ccccc12,579,-2.9% (inactive),-62.8% (inactive),142%,2.22,-0.838,0.00121,10.9% (inactive),-0.485 (inactive),-0.00011 (inactive),0.00427 (inactive),inactive,-4.61% (inactive)
CCC(NC(=O)Nc1ncccc1C)(C(F)(F)F)C(F)(F)F,612,5.3% (inactive),-36.6% (inactive),104%,1.12,0.397,-1.61,20.2% (inactive),-0.508 (inactive),-1.7e-05 (inactive),0.00598 (inactive),inactive,35.4% (inactive)
CCOC(=O)CNC(=O)CNC(=O)c1ccc(OC)cc1,394,-0.5% (inactive),6.4% (inactive),82.7%,0.162,0.31,1.25,17.4% (inactive),-0.447 (inactive),-5.5e-05 (inactive),0.0051 (inactive),inactive,23.5% (inactive)
Cn1c(=O)c2c(nc(NCc3ccc4c(c3)OCO4)n2Cc2ccccc2Cl)n(C)c1=O,634,-6% (inactive),-29.1% (inactive),104%,0.0435,2.04,0.82,-2.09% (inactive),-0.41 (inactive),-9.6e-06 (inactive),0.00449 (inactive),inactive,-8.68% (inactive)
CCOC(=O)c1c(CN2CCN(CCO)CC2)n(C)c2cc(Br)c(OC)cc12,380,-7.5% (inactive),-1.9% (inactive),103%,-0.09,0.157,0.909,-2.29% (inactive),-0.4 (inactive),5.8e-06 (inactive),0.00459 (inactive),inactive,26.8% (inactive)
CCCCCOc1ccccc1C(=O)NCCCC(=O)O,352,-4.8% (inactive),-57.4% (inactive),116%,0.366,-0.837,0.123,19.4% (inactive),-0.463 (inactive),-0.000126 (inactive),0.00541 (inactive),inactive,32.4% (inactive)
CCCCc1nc2sc3c(c2c(=O)[nH]1)CCC3,691,3.3% (inactive),8% (inactive),129%,-0.915,0.812,-0.126,-9.53% (inactive),-0.421 (inactive),-4e-05 (inactive),0.00621 (inactive),inactive,34.8% (inactive)
COc1ccc(N2C(=O)CC(N(Cc3ccc(S(N)(=O)=O)cc3)C(C)=O)C2=O)cc1 (stereo unspecified),550,4.1% (inactive),19.1% (inactive),126%,0.546,-0.739,0.891,20.2% (inactive),-0.481 (inactive),-3.2e-05 (inactive),0.00578 (inactive),inactive,9.88% (inactive)
CCCc1nc2n[nH]c(N)c2c2c1CCCC2,478,-12.3% (inactive),-64.3% (inactive),118%,-0.479,-0.89,-1.19,-2.09% (inactive),-0.48 (inactive),-0.000102 (inactive),0.00548 (inactive),inactive,-1.38% (inactive)
COc1ccc(CN(C#N)c2nc(SC)nc(N(C)C)n2)cc1,720,-0.6% (inactive),-41.4% (inactive),137%,0.386,1.03,0.357,-3.95% (inactive),-0.451 (inactive),-4.7e-05 (inactive),0.00509 (inactive),inactive,-6.51% (inactive)
COc1cc(Cn2ccnc2)c(OC)cc1Cn1ccnc1,588,0.1% (inactive),-64% (inactive),154%,0.988,1.55,0.136,1.63% (inactive),-0.422 (inactive),-0.000118 (inactive),0.0052 (inactive),inactive,10.7% (inactive)
COCCNc1ncnc2c1cnn2-c1ccc(Cl)cc1,534,-25.3% (inactive),11.8% (inactive),184%,1.76,-0.928,-0.638,23.4% (inactive),-0.429 (inactive),-5.8e-05 (inactive),0.00652 (inactive),inactive,6.55% (inactive)
CC1(C)Cc2c(sc3nc(SCC(=O)NCc4ccco4)n(-c4ccccc4)c(=O)c23)CS1,501,-2.3% (inactive),-158% (inactive),112%,-1.09,-0.43,0.302,1.98% (inactive),-0.431 (inactive),-4.8e-05 (inactive),0.00628 (inactive),inactive,-14.1% (inactive)
CC(C)CNc1nc2c(c(=O)n(C)c(=O)n2C)n1Cc1cccc(Br)c1,696,0.6% (inactive),-160% (inactive),174%,0.789,-0.339,-0.433,7.93% (inactive),-0.498 (inactive),-3.9e-05 (inactive),0.00519 (inactive),inactive,13.3% (inactive)

# From PubChem BioAssay
